Measured values from the M2OR odorant receptor database.

Tests used:
Details in all cases: stereoisomer not certain
OR51E1 (Homo sapiens) [1] = target: T1, OR51E1 (Homo sapiens) (UniProt Q8TCB6)
T1 sequence (whole entry): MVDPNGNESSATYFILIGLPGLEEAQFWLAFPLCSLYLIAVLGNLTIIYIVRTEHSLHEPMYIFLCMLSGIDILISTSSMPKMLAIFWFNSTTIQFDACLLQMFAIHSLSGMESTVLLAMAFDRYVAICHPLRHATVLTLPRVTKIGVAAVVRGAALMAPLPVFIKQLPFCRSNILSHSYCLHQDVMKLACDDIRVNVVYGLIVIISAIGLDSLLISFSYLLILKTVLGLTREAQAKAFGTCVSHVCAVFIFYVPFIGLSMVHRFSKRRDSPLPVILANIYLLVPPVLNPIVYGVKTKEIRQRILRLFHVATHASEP
In short: (§1)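 Assay methods differ from source to source, frequently being transient luciferase assays in mammalian cell lines. For each receptor–molecule pair, the label responsive (active) applies when the original authors judged the measured signal statistically different from baseline, and non-responsive (inactive) applies otherwise.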

OR51E2 (Homo sapiens) = target: T2, OR51E2 (Homo sapiens) (UniProt Q9H255)
T2 sequence (whole entry): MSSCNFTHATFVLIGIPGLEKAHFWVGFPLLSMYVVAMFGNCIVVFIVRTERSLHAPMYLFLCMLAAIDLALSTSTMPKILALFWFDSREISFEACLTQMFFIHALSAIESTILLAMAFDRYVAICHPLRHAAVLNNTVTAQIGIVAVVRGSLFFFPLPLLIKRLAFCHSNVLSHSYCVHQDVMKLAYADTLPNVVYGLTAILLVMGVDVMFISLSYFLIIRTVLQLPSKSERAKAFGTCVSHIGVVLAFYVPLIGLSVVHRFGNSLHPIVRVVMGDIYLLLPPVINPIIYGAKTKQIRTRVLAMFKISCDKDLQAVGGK
In short: as §1

OR51L1 (Homo sapiens) = target: T3, OR51L1 (Homo sapiens) (UniProt Q8NGJ5)
T3 sequence (whole entry): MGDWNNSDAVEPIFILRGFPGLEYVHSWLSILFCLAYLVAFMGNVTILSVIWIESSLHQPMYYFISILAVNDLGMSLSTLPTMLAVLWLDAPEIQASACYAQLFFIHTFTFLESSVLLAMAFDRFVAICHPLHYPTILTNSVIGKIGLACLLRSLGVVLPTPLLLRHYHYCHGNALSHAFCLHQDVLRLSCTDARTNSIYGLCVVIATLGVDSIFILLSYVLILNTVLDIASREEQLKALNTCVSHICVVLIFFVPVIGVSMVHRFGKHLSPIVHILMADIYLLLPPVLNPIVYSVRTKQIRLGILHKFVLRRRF
In short: as §1

OR51D1 (Homo sapiens) = target: T4, OR51D1 (Homo sapiens) (UniProt Q8NGF3)
T4 sequence (whole entry): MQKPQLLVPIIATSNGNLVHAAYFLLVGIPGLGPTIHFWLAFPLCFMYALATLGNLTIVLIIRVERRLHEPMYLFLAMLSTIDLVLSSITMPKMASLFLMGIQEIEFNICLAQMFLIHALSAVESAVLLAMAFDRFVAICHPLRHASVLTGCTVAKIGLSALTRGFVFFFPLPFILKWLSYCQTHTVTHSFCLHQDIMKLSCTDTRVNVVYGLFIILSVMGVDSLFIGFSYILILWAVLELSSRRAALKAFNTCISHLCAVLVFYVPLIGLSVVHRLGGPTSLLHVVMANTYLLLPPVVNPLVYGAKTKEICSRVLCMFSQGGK
In short: as §1

OR51E1 (Homo sapiens) [2] = target: T5, OR51E1 (Homo sapiens) (UniProt Q8TCB6); remark: listed apart in the source
T5 sequence (whole entry): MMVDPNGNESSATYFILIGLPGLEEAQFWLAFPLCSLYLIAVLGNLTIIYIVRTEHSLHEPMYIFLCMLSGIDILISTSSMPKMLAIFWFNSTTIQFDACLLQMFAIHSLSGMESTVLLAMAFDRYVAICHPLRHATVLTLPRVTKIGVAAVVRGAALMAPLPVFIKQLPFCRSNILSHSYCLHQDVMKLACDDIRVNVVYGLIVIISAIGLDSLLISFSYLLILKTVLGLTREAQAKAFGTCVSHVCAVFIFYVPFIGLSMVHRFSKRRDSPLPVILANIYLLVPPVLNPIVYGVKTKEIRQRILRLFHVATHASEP
In short: as §1

OR51F2 (Homo sapiens) = target: T6, OR51F2 (Homo sapiens) (UniProt Q8NH61)
T6 sequence (whole entry): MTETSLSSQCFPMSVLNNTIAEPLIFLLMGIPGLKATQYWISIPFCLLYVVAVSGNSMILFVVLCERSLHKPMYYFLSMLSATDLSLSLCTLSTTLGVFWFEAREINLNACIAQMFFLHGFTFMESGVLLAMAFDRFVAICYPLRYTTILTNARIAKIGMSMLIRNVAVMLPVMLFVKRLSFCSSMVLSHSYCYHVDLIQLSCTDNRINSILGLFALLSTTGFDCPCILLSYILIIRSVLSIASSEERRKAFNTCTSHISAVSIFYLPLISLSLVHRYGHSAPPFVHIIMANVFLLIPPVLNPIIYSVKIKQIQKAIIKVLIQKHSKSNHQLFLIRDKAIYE
In short: as §1

OR51G1 (Homo sapiens) = target: T7, OR51G1 (Homo sapiens) (UniProt Q8NGK1)
T7 sequence (whole entry): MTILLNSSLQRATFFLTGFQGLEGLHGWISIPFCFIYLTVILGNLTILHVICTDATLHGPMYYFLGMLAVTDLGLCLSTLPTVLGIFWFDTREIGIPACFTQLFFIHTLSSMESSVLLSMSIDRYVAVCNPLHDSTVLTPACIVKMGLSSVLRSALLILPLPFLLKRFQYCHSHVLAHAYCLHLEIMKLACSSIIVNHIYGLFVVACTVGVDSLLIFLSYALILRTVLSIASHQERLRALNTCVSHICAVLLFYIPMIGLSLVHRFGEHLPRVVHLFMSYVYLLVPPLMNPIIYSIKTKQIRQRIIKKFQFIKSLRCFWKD
In short: as §1

OR51G2 (Homo sapiens) = target: T8, OR51G2 (Homo sapiens) (UniProt Q8NGK0)
T8 sequence (whole entry): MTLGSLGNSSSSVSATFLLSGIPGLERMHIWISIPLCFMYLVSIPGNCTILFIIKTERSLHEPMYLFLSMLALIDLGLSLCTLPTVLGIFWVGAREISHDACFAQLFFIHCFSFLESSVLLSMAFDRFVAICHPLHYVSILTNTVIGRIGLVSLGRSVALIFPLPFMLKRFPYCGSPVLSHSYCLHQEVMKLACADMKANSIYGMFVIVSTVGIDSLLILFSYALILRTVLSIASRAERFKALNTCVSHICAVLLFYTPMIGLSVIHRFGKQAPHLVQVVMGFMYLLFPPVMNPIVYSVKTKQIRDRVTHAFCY
In short: as §1

OR51I1 (Homo sapiens) = target: T9, OR51I1 (Homo sapiens) (UniProt Q9H343)
T9 sequence (whole entry): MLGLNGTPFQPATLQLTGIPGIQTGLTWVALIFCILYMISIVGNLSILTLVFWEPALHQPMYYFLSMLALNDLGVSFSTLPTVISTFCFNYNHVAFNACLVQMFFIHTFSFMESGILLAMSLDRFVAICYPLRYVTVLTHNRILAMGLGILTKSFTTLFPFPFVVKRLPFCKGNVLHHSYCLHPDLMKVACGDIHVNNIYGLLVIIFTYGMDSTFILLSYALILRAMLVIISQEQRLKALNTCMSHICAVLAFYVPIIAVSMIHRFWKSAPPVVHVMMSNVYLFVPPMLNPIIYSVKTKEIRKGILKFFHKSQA
In short: as §1

OR51I2 (Homo sapiens) = target: T10, OR51I2 (Homo sapiens) (UniProt Q9H344)
T10 sequence (whole entry): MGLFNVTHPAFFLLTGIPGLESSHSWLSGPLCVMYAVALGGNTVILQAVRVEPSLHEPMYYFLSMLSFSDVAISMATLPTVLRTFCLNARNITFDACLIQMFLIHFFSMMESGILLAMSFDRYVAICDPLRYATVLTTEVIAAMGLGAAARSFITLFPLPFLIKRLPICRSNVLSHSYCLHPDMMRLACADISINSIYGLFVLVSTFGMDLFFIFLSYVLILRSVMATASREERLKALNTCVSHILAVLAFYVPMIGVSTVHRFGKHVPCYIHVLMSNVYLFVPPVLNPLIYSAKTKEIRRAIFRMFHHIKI
In short: as §1

OR51J1 (Homo sapiens) = target: T11, OR51J1 (Homo sapiens) (UniProt Q9H342)
T11 sequence (whole entry): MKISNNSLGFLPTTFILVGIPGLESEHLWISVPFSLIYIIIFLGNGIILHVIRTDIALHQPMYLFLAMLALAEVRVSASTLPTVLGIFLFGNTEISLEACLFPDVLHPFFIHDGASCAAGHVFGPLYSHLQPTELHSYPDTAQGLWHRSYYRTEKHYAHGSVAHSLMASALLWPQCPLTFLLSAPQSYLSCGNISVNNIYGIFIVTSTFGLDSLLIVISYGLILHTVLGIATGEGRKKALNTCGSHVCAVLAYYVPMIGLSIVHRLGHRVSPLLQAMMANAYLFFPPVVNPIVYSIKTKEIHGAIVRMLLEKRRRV
In short: as §1

OR51M1 (Homo sapiens) = target: T12, OR51M1 (Homo sapiens) (UniProt Q9H341)
T12 sequence (whole entry): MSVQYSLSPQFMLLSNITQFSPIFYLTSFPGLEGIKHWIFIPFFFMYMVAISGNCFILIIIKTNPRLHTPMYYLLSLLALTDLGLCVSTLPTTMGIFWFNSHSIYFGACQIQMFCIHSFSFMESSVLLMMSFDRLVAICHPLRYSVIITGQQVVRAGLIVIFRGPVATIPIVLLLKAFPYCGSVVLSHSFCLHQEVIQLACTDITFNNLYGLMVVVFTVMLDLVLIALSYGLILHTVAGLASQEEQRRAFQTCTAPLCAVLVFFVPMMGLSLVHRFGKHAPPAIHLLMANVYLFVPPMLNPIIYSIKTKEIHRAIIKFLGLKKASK
In short: as §1

OR51Q1 (Homo sapiens) = target: T13, OR51Q1 (Homo sapiens) (UniProt Q8NH59)
T13 sequence (whole entry): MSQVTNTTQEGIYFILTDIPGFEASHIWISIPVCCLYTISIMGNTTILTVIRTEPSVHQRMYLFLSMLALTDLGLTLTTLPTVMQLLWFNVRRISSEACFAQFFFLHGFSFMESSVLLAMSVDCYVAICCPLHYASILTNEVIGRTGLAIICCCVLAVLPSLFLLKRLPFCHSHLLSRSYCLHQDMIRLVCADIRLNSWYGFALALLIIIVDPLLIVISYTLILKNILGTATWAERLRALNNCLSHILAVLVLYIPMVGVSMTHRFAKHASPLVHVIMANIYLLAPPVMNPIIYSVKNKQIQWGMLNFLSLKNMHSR
In short: as §1

OR51S1 (Homo sapiens) = target: T14, OR51S1 (Homo sapiens) (UniProt Q8NGJ8)
T14 sequence (whole entry): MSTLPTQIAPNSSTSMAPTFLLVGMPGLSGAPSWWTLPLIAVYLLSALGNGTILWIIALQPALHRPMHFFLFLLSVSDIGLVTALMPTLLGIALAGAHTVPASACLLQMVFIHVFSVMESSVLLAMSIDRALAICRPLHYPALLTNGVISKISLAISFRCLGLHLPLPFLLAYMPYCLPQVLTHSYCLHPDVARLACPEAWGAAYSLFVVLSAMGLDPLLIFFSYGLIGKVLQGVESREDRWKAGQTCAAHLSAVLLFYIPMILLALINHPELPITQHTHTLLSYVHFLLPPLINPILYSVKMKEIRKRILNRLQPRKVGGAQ
In short: as §1

OR51V1 (Homo sapiens) = target: T15, OR51V1 (Homo sapiens) (UniProt Q9H2C8)
T15 sequence (whole entry): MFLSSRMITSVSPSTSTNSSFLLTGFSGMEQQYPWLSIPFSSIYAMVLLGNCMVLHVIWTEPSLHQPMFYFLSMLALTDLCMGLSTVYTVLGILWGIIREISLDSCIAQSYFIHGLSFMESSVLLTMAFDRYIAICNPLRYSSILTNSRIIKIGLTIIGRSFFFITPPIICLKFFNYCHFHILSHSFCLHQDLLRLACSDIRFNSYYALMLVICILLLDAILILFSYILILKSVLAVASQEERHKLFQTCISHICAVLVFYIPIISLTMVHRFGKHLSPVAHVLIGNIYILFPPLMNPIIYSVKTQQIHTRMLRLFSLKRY
In short: as §1

OR52A1 (Homo sapiens) = target: T16, OR52A1 (Homo sapiens) (UniProt Q9UKL2)
T16 sequence (whole entry): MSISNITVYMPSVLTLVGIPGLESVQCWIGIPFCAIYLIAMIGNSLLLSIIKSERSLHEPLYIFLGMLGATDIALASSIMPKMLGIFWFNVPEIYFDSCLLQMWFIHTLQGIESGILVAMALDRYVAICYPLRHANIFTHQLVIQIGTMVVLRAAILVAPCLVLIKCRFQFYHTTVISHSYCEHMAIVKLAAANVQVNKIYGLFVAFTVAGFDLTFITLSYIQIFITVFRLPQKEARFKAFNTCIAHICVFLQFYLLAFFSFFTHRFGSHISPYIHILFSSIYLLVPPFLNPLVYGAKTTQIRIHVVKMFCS
In short: as §1

Measured: odorant receptor agonist call

CCCCCCCC(C)=O
inactive: OR51E1 (Homo sapiens) [1] | OR51E2 (Homo sapiens) | OR51L1 (Homo sapiens)

CCCCCCC(=O)[O-].[H+]
inactive: OR51E1 (Homo sapiens) [1] | OR51E2 (Homo sapiens) | OR51L1 (Homo sapiens)

CC(C)=CCCC(C)=CCO
inactive: OR51E1 (Homo sapiens) [1] | OR51E2 (Homo sapiens) | OR51L1 (Homo sapiens)

CC1=NC(C)C(C)S1 (stereo not given)
not listed: OR51E1 (Homo sapiens) [1]
inactive: all other assays above

CC(=O)OCc1ccccc1
inactive: OR51E1 (Homo sapiens) [1] | OR51E2 (Homo sapiens) | OR51L1 (Homo sapiens)

CC(C)=CCCC(C)CCO (stereo not given)
inactive: OR51E1 (Homo sapiens) [1] | OR51E2 (Homo sapiens) | OR51L1 (Homo sapiens)

CCC1OC(=O)C(O)=C1C (stereo not given)
not listed: OR51E1 (Homo sapiens) [1]
inactive: all other assays above
